{
  "source": "ChEMBL document CHEMBL5705905",
  "about": "“Pharmacological targeting of kinases MST1 and MST2 augments tissue repair and regeneration” (Sci Transl Med, 2016)",
  "key": {"[1]": {"biological_target": "T1, Serine/threonine-protein kinase 3 (Homo sapiens, UniProt Q13188)", "T1 sequence (Q13188 whole entry)": "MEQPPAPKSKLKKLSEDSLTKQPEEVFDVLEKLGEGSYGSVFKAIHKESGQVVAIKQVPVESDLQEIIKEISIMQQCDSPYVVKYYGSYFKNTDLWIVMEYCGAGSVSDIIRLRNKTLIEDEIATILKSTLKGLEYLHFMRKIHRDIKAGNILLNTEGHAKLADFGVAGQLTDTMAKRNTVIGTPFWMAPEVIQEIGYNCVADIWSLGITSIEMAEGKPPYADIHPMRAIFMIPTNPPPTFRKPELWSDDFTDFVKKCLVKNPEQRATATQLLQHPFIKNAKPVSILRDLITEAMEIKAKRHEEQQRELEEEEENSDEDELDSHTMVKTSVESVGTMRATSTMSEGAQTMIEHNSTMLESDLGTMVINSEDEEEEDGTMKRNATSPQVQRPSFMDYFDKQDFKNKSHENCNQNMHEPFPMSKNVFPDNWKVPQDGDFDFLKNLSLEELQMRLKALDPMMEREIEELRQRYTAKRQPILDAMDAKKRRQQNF", "test": "Inhibition of Flag-tagged full-length MST2 (unknown origin) transfected in HEK293T cells assessed as MOB1a phosphorylation level incubated for 3 hrs by immunoblot analysis"}, "[2]": {"biological_target": "Tyrosine-protein kinase CSK (Homo sapiens) (UniProt P41240)", "sequence (P41240 2-450 limits assumed)": "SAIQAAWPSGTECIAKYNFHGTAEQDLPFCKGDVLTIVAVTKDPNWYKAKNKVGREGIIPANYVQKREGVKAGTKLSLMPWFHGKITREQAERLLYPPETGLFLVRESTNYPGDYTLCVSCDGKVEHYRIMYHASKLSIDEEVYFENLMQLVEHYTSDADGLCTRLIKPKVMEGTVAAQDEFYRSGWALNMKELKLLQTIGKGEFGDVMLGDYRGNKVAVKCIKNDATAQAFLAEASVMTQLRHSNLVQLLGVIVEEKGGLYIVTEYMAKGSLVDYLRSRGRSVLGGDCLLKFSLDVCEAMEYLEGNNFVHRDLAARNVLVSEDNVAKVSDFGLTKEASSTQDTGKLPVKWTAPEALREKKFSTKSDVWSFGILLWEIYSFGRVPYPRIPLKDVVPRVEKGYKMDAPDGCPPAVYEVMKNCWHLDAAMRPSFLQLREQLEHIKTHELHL", "test": "Inhibition of CSK (unknown origin) assessed as remaining activity at 1 uM by Kinome scan method relative to control", "procedure,_shortened": "(§1)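 Active-site-dependent competition-binding profiling (KINOMEscan) at 1 μM against a 468-kinase panel; compound supplied from a 10 mM DMSO stock. Read-out is ctrl% = (test signal − positive control signal)/(negative control signal − positive control signal) × 100. DMSO is the negative control (100%) and a control compound the positive control (0%). Lower ctrl% means tighter binding.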"}, "[3]": {"biological_target": "Death-associated protein kinase 1 (Homo sapiens) (UniProt P53355)", "test": "Inhibition of DAPK1 (unknown origin) assessed as remaining activity at 1 uM by Kinome scan method relative to control", "procedure,_shortened": "as §1"}, "[4]": {"biological_target": "Interleukin-1 receptor-associated kinase 3 (Homo sapiens) (UniProt Q9Y616)", "sequence (Q9Y616 whole entry)": "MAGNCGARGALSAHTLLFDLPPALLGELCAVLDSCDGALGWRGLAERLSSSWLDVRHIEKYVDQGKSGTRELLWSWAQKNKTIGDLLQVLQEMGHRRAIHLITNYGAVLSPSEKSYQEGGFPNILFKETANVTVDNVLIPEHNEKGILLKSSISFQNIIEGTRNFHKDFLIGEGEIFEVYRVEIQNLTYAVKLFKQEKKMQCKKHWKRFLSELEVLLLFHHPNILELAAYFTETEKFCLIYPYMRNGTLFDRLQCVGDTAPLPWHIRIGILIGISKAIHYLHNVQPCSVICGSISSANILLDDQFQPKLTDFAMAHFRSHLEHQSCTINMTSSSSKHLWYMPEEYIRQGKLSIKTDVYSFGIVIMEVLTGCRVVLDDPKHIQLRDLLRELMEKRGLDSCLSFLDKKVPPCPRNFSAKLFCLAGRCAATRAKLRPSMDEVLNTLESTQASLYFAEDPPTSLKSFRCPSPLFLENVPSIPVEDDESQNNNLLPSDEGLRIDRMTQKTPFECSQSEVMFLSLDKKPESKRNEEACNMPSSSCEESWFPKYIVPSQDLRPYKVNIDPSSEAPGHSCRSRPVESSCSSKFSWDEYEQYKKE", "test": "Inhibition of IRAK3 (unknown origin) assessed as remaining activity at 1 uM by Kinome scan method relative to control"}, "[5]": {"biological_target": "Tyrosine-protein kinase FRK (Homo sapiens) (UniProt P42685)", "test": "Inhibition of FRK (unknown origin) assessed as remaining activity at 1 uM by Kinome scan method relative to control"}, "[6]": {"biological_target": "Cyclin-dependent kinase-like 5 (Homo sapiens) (UniProt O76039)", "test": "Inhibition of CDKL5 (unknown origin) assessed as remaining activity at 1 uM by Kinome scan method relative to control", "procedure,_shortened": "as §1"}, "[7]": {"tested_on": "HepG2", "test": "Inhibition of Flag-tagged MST1 Y101F mutant (unknown origin) in human HepG2 cells assessed as MOB1 phosphorylation level at 3 uM by immunoblot analysis", "format": "cell-based"}, "[8]": {"biological_target": "Serine/threonine-protein kinase WNK1 (Homo sapiens) (UniProt Q9H4A3)", "sequence (Q9H4A3 whole entry, looked up)": "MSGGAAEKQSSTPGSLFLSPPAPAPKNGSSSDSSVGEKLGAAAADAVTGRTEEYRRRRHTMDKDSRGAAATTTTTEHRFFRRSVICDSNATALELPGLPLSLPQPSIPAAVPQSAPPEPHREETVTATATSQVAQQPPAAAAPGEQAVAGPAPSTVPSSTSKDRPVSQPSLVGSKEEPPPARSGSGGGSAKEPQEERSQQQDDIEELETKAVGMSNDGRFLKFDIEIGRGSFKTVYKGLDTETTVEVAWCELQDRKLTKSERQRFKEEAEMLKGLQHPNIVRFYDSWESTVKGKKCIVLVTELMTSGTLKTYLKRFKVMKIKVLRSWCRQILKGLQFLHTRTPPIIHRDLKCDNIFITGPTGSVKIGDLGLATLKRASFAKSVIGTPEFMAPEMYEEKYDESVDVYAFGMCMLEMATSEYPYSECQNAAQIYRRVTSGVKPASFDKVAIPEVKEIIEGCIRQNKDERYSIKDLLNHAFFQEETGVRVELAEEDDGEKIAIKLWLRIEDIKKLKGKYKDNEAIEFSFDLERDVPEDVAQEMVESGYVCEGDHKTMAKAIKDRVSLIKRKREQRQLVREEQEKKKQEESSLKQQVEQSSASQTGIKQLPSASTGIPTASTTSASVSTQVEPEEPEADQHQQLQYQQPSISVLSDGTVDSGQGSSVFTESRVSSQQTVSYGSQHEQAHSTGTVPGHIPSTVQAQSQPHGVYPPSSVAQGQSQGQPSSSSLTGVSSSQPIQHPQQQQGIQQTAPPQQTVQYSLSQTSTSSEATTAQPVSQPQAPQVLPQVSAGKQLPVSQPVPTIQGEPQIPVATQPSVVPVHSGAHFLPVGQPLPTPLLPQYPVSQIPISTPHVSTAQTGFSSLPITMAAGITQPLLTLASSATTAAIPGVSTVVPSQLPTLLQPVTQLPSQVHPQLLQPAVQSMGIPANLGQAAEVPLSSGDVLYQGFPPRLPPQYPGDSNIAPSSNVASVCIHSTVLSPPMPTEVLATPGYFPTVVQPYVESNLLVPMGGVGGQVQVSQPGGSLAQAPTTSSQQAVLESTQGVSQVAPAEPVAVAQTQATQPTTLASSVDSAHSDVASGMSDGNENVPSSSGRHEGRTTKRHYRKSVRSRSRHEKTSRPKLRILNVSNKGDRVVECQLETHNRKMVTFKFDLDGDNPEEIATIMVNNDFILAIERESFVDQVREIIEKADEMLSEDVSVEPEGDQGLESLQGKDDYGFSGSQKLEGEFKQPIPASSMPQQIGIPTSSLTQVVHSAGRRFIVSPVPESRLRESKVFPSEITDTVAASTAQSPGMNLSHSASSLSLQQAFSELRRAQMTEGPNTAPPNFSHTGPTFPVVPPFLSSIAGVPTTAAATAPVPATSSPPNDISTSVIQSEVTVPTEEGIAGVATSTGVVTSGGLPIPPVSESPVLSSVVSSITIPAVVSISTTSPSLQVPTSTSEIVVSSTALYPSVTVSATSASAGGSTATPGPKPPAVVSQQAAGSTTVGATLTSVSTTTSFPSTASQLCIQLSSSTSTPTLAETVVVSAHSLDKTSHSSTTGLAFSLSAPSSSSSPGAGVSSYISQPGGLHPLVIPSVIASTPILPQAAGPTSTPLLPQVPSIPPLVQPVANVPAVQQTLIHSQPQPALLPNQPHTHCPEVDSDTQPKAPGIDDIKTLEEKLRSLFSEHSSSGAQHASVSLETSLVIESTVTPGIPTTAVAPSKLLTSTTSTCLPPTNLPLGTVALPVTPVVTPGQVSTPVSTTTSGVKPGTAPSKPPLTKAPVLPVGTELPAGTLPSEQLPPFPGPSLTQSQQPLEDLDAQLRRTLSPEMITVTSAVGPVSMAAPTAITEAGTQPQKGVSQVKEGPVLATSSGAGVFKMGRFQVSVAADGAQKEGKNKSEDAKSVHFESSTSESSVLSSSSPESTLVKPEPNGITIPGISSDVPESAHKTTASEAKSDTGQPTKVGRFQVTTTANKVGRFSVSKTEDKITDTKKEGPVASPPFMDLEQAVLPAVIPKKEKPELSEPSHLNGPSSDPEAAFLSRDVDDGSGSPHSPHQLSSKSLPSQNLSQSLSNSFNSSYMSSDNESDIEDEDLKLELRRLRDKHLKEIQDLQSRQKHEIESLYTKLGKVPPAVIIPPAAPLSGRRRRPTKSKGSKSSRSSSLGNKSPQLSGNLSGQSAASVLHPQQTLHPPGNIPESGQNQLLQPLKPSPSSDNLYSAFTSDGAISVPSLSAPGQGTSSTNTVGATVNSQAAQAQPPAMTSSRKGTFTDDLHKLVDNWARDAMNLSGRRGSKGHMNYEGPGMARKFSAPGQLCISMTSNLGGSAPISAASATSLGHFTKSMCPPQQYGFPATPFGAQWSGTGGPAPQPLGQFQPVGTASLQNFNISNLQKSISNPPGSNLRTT", "test": "Inhibition of WNK1 (unknown origin) assessed as remaining activity at 1 uM by Kinome scan method relative to control"}, "[9]": {"tested_on": "Mus musculus", "test": "Protection against APAP induced liver injury in mouse assessed as continual expansion of centrilobular necrotic lesions at 1 mg/kg, ip administered at 2.5 hrs by TUNEL staining", "format": "functional, organism-based"}, "[10]": {"tested_on": "Mast/stem cell growth factor receptor Kit (Homo sapiens), P10721 [V559D,T670I]", "test": "Inhibition of KIT V559D/T670I mutant (unknown origin) assessed as remaining activity at 1 uM by Kinome scan method relative to control"}, "[11]": {"biological_target": "STE20/SPS1-related proline-alanine-rich protein kinase (Homo sapiens) (UniProt Q9UEW8)", "test": "Inhibition of STK39 (unknown origin) assessed as remaining activity at 1 uM by Kinome scan method relative to control"}, "[12]": {"test": "Tmax in male Sprague-Dawley rat at 10 mg/kg, po measured for 24 hrs by LC-MS/MS analysis", "format": "ADME, organism-based", "conditions": "in vivo"}, "[13]": {"biological_target": "Tyrosine-protein kinase Fer (Homo sapiens) (UniProt P16591)", "sequence (P16591 whole entry, looked up)": "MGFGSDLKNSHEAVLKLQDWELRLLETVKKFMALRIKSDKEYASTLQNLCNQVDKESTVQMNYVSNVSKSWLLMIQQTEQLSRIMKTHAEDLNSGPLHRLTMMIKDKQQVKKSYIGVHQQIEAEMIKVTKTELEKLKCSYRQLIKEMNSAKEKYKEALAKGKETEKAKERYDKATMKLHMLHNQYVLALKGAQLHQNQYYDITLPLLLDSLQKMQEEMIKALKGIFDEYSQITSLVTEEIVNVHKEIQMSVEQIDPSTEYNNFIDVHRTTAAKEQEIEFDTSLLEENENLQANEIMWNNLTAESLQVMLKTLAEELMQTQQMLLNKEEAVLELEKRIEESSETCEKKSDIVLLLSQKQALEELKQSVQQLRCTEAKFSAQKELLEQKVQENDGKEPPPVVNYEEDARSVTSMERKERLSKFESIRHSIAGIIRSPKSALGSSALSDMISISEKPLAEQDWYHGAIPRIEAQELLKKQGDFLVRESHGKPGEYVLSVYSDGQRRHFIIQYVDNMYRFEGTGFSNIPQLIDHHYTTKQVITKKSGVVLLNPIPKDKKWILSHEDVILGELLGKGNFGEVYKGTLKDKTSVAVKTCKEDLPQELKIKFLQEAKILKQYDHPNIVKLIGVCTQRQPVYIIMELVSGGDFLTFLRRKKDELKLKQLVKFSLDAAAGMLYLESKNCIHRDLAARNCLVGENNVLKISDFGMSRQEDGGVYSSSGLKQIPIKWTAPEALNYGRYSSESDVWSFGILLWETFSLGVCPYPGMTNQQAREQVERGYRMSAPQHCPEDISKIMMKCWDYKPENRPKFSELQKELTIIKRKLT", "test": "Inhibition of FER (unknown origin) assessed as remaining activity at 1 uM by Kinome scan method relative to control"}, "[14]": {"test": "MRT (0 to infinity) in male Sprague-Dawley rat at 10 mg/kg, po measured for 24 hrs by LC-MS/MS analysis", "format": "ADME, organism-based", "conditions": "in vivo"}, "[15]": {"biological_target": "G protein-coupled receptor kinase 4 (Homo sapiens) (UniProt P32298)", "sequence (P32298 whole entry, looked up)": "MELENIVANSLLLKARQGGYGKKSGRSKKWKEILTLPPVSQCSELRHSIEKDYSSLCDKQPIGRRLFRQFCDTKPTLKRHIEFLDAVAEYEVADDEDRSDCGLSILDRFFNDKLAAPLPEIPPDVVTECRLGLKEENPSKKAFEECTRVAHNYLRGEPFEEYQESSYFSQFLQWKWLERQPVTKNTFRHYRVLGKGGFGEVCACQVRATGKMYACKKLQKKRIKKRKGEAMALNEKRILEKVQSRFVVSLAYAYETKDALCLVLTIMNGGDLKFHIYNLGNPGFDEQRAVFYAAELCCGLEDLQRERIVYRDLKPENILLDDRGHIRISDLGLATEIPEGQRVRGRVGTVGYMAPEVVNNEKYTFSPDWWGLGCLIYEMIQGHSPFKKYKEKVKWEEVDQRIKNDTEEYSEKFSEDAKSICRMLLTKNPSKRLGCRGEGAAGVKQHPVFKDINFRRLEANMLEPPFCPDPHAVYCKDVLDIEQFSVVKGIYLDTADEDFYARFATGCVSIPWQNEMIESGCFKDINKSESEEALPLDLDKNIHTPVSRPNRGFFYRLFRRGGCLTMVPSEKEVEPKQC", "test": "Inhibition of GRK4 (unknown origin) assessed as remaining activity at 1 uM by Kinome scan method relative to control"}, "[16]": {"tested_on": "Mus musculus", "test": "In vivo inhibition of MST1/2 in wild-type Mst1fl/fl Mst2fl/fl mouse assessed as decrease in YAP phosphorylation level at 1 mg/kg, ip administrated daily for 7 days by immunoblot analysis", "format": "functional, organism-based", "conditions": "Liver, time 7.0 day"}, "[17]": {"biological_target": "Mitogen-activated protein kinase kinase kinase kinase 2 (Homo sapiens) (UniProt Q12851)", "test": "Inhibition of MAP4K2 (unknown origin) assessed as remaining activity at 1 uM by Kinome scan method relative to control"}, "[18]": {"tested_on": "Primary hepatocyte", "test": "Inhibition of MST1/2 (unknown origin) in mouse Primary hepatocyte cells assessed as H2O2 stimulated MST1/2 autophosphorylation level at 1 to 3 uM by immunoblot analysis", "format": "cell-based", "conditions": "dose 1-3 µM"}, "[19]": {"biological_target": "T2, Serine/threonine-protein kinase 4 (Homo sapiens, UniProt Q13043)", "T2 sequence (Q13043 whole entry)": "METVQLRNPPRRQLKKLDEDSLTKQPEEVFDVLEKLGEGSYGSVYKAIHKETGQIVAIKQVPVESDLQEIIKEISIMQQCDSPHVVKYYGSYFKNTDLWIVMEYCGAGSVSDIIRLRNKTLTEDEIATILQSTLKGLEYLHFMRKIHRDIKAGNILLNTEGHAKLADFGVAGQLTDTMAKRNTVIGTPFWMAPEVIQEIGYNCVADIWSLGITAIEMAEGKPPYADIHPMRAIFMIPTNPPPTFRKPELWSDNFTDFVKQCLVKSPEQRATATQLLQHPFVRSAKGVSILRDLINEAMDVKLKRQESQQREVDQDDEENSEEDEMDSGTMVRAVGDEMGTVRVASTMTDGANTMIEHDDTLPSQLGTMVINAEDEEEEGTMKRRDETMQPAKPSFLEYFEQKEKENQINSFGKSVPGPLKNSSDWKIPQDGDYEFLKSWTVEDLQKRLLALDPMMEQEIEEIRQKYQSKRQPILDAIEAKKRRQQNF", "test": "Inhibition of recombinant His-tagged full-length MST1 (unknown origin) expressing in Escherichia coli assessed as MOB1a phosphorylation level incubated for 30 min in the presence of 100 uM ATP by immunoblot analysis"}, "[20]": {"biological_target": "Eukaryotic translation initiation factor 2-alpha kinase 1 (Homo sapiens) (UniProt Q9BQI3)", "test": "Inhibition of EIF2AK1 (unknown origin) assessed as remaining activity at 1 uM by Kinome scan method relative to control"}},
  "note": "Active and inactive are the calls of the source. The calls are words filed in the database; no cut-off is given here.",
  "data": [
    {"smiles": "CN1C(=O)c2sccc2N(C)c2nc(Nc3ccc(S(N)(=O)=O)cc3)ncc21", "values": [
      {"measurement": "IC50", "setting": "[1]", "result": 38.1, "unit": "nM"},
      {"measurement": "Activity", "setting": "[2]", "result": 100, "unit": "%"},
      {"measurement": "Activity", "setting": "[3]", "result": 91, "unit": "%"},
      {"measurement": "Activity", "setting": "[4]", "result": 100, "unit": "%"},
      {"measurement": "Activity", "setting": "[5]", "result": 100, "unit": "%"},
      {"measurement": "Activity", "setting": "[6]", "result": 85, "unit": "%"},
      {"measurement": "inhibition", "setting": "[7]", "result": "Active"},
      {"measurement": "Activity", "setting": "[8]", "result": 97, "unit": "%"},
      {"measurement": "Activity", "setting": "[9]", "result": "Active"},
      {"measurement": "Activity", "setting": "[10]", "result": 88, "unit": "%"},
      {"measurement": "Activity", "setting": "[11]", "result": 86, "unit": "%"},
      {"measurement": "Tmax", "setting": "[12]", "result": 3, "unit": "h"},
      {"measurement": "Activity", "setting": "[13]", "result": 100, "unit": "%"},
      {"measurement": "MRT inf", "setting": "[14]", "result": 7.34, "unit": "h"},
      {"measurement": "Activity", "setting": "[15]", "result": 99, "unit": "%"},
      {"measurement": "inhibition", "setting": "[16]", "result": "Active"},
      {"measurement": "Activity", "setting": "[17]", "result": 77, "unit": "%"},
      {"measurement": "inhibition", "setting": "[18]", "result": "Active"},
      {"measurement": "IC50", "setting": "[19]", "result": 1230, "unit": "nM"},
      {"measurement": "Activity", "setting": "[20]", "result": 94, "unit": "%"}
    ]}
  ]
}
